Test results: ChEMBL document CHEMBL2321722 (J Med Chem, 2013)

What was measured:
[1] = Apparent permeability from apical to basolateral side in human Caco2 cells at pH 6.5 by LC/MS analysis; format: ADME, cell-based; settings: Caco-2, pH 6.5
[2] = Dissociation constant, pKa of the compound at basic pH by pressure-assisted capillary electrophoresis; format: physicochemical
Method in brief: (§1)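 Ionization constants from a high-throughput screen using pressure-assisted capillary electrophoresis with mass spectrometry detection; stated accuracy ±0.2 pKa units.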

[3] = Dissociation constant, pKa of the compound at acidic pH by pressure-assisted capillary electrophoresis; format: physicochemical; method in brief: as §1
[4] = Lipophilicity, log D of the compound; format: physicochemical; settings: octanol/water
Plasminogen [5] = target: T1, Plasminogen (Homo sapiens, UniProt P00747); assay: Inhibition of plasminogen/fibrinogen interaction in pooled citreated human platelet-poor plasma assessed as inhibition of lysis of CaCl2/t-PA-induced clot by microtiter plate analysis; format: cell-free
Plasminogen [6] = target: T1, Plasminogen; assay: Inhibition of human Glu-plasminogen/fibrinogen interaction in HEPES buffer assessed as inhibition of lysis of thrombin-induced clot preincubated for 15 mins prior to thrombin addition measured for 15 hrs by clot-lysis buffer assay

T1 sequence (P00747 97-580 limits assumed): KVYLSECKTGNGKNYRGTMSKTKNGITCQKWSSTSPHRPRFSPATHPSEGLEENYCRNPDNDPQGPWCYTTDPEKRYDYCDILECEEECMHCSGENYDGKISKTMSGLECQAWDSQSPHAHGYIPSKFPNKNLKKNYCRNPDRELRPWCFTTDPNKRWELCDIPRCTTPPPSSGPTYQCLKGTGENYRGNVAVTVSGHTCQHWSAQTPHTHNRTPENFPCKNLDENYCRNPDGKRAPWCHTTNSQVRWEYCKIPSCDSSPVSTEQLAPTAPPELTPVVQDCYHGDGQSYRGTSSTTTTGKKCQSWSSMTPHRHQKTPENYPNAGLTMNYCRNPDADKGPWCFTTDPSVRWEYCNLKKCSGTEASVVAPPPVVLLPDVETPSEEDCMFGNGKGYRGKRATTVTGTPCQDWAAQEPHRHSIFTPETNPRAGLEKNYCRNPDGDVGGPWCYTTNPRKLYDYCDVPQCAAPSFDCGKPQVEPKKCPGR
T1 sequence (P00747 581-810 limits assumed): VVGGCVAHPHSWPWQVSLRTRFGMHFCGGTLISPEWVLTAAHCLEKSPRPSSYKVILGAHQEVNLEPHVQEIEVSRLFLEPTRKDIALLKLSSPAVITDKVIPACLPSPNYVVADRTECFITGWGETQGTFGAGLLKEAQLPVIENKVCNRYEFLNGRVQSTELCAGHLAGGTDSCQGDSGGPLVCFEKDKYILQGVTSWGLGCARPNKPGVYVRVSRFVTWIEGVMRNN

SMILES | Papp A→B [1] | pKa [2] | pKa [3] | logD [4] | IC50 (Plasminogen [5]) | IC50 (Plasminogen [6])
NC[C@H]1CC[C@H](C(=O)O)CC1 [TRANEXAMIC ACID] | 7.83 ×10⁻⁶ cm/s | 9.7 | 4.1 | – | – | –
Oc1cc(C2CCNCC2)on1 | – | 10.5 | 4 | < 0 | – | –
C1CC(c2nnn[nH]2)CCN1 | – | 10.7 | 4.3 | – | > 100 µM | > 100 µM
